Consider 13 molecules from ChEMBL document CHEMBL4184225, “Discovery of selective 2,4-diaminoquinazoline toll-like receptor 7 (TLR 7) agonists” (Bioorg Med Chem Lett, 2018).

The target in data set [1] is T1, Toll-like receptor 7 (Homo sapiens) (UniProt Q9NYK1).
T1 sequence (whole entry): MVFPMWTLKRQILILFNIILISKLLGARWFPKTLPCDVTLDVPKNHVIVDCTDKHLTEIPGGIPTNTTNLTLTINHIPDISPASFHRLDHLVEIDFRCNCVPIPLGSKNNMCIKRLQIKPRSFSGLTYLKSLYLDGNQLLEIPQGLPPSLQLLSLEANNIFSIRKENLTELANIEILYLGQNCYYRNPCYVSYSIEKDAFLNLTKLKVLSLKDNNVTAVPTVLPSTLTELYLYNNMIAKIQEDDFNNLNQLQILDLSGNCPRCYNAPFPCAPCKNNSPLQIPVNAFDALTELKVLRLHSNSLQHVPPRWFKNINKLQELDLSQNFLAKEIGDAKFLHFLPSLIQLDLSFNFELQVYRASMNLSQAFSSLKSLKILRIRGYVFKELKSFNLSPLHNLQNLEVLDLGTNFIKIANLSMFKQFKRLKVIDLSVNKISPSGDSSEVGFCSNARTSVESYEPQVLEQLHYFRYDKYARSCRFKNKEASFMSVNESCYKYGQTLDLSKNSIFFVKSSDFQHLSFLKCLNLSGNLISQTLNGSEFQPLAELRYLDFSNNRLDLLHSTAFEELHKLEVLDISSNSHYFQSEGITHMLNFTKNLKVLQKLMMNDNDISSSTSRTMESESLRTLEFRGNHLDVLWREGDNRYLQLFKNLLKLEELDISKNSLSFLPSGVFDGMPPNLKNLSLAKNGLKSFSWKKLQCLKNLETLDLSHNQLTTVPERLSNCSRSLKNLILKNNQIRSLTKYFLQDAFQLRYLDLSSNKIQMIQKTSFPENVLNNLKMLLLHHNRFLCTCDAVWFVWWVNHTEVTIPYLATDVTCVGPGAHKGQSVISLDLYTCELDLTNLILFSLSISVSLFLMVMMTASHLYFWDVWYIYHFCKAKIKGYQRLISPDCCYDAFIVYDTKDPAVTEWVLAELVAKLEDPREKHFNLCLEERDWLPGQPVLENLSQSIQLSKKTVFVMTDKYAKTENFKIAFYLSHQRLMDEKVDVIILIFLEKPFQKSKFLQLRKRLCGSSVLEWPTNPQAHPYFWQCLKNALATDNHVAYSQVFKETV
Briefly: Agonist activity at TLR7 in human PBMC assessed as suppression of HCV replicon replication in human HuH7 luc/neo cells harboring RNA encoding bicistronic expression construct comprising wild type HCV type 1b NS3-NS5B regions exposed to conditioned media from compound treated PBMCs by luciferase reporter gene assay. It counts as cell-based. A digest of the protocol: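 PBMCs from buffy coats of at least two donors (Ficoll), in RPMI with 10% human AB serum, 2 x 10^5 cells/well, incubated overnight with compound. Supernatant transferred onto Huh7-luc/neo replicon cells plated the day before (2.2 x 10^3/well). Luciferase read after 24 h. EC50 is the concentration applied to PBMCs giving 50% luciferase reduction. Recombinant IFN-α2a standard.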
(A replicon is a self-replicating genome or part of one, used to study replication in cells.)

Data set [2] is described as follows: Metabolic stability in mouse liver microsomes assessed as drug metabolism after 15 mins at 1 uM. The format is ADME, microsome. The following applies: read-out: Drug metabolism. A digest of the protocol:
(§1)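 Compound at 1µM incubated with liver microsomes of the stated species. Percent of compound metabolized after 15 min.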

The nature of data set [3]: Metabolic stability in human liver microsomes assessed as drug metabolism after 15 mins at 1 uM. The format is ADME, microsome. The following applies: read-out: Drug metabolism. A digest of the protocol: as §1
On the technique in general: Microsomes from liver hold many membrane-bound enzymes, among them those of drug oxidation.

A further data set addresses T2, Cytochrome P450 1A2 (Homo sapiens, UniProt P05177).
T2 sequence (P05177 whole entry): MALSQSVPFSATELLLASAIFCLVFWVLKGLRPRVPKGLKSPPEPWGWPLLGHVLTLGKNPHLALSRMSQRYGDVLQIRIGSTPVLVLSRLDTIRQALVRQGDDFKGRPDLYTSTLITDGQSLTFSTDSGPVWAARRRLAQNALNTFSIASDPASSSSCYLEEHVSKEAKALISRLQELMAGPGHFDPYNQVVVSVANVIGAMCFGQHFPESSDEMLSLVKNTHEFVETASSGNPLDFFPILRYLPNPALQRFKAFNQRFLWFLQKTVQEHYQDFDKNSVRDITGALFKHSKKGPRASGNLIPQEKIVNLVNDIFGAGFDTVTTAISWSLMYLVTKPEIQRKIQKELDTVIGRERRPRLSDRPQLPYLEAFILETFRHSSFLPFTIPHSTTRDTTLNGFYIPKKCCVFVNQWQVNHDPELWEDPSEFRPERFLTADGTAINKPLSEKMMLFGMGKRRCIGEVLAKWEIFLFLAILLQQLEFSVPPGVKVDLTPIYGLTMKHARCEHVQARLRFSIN
As to the kind of experiment: Inhibition of CYP1A2 (unknown origin). It counts as ADME.

Another data set has as its target Cytochrome P450 2C19 (Homo sapiens, UniProt P33261). Briefly: Inhibition of CYP2C19 (unknown origin). It counts as ADME.
The target in another data set is T3, Cytochrome P450 2C8 (Homo sapiens, UniProt P10632).
T3 sequence (P10632 whole entry): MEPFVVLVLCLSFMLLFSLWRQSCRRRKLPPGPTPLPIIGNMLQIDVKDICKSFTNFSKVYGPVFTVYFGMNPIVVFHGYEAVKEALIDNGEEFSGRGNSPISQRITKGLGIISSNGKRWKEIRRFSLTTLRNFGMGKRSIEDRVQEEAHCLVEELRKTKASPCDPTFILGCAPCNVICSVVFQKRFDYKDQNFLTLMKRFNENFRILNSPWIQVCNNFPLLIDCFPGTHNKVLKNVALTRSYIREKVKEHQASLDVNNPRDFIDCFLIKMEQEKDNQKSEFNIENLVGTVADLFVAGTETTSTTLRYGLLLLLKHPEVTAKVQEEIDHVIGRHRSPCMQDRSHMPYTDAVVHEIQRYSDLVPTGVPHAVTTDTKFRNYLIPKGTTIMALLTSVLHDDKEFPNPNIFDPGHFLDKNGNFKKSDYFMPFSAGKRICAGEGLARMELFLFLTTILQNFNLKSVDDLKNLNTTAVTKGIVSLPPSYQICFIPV
Briefly: Inhibition of CYP2C8 (unknown origin). It counts as ADME.

Chain of Cytochrome P450 2C19 (P33261 whole entry): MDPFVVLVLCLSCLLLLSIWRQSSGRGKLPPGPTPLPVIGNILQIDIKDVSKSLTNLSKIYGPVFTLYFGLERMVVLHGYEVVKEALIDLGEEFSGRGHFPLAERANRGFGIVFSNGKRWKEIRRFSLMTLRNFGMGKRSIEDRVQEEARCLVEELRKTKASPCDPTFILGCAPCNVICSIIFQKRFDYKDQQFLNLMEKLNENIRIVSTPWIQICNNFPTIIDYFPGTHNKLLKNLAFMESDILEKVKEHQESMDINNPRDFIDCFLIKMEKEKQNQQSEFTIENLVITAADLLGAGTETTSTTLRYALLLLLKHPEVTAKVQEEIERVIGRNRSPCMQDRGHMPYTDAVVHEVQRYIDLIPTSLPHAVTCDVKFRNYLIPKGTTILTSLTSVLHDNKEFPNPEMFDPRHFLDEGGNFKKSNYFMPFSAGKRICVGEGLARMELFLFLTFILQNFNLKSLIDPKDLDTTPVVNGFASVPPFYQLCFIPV

As to `CCCCNc1nc(N)nc2cccc(C(=O)N(C)Cc3ccccc3)c12`, the MEC in data set [1] was 0.27 µM. Also, the metabolised at 0.25 h, 1 µM stood at 99% in data set [2] and 98% in data set [3]. Moreover, the IC50 on Cytochrome P450 1A2, against Cytochrome P450 2C19 and at Cytochrome P450 2C8 was more than 10 µM in each case.
Take `CCCCNc1nc(N)nc2cccc(C(=O)N[C@@H](C)c3ccccc3)c12`: the MEC in data set [1] amounted to 0.14 µM. For the same molecule, the metabolised at 0.25 h, 1 µM amounted to 68% in data set [2] and 31% in data set [3]. Also, the IC50 against Cytochrome P450 1A2, at Cytochrome P450 2C19 and against Cytochrome P450 2C8 was more than 10 µM throughout.
`CCCCNc1nc(N)nc2cccc(C(=O)NC)c12`: the MEC in data set [1] was 0.15 µM. Besides, the metabolised at 0.25 h, 1 µM in data set [2] was found to be 90%; in data set [3], 23%. Also, the concentration for half-maximal inhibition (IC50) at Cytochrome P450 1A2, against Cytochrome P450 2C19 and at Cytochrome P450 2C8 was more than 10 µM in each case.
Consider `CCCCNc1nc(N)nc2ccccc12`, for which, in data set [3], the metabolised at 0.25 h, 1 µM was determined as 90%.
Regarding `CCCCNc1nc(N)nc2cccc(C(=O)NCc3ccccc3)c12`, the MEC in data set [1] was determined as 0.03 µM. In addition, the metabolised at 0.25 h, 1 µM in data set [2] came out at 92%; in data set [3], 28%. In addition, the IC50 against Cytochrome P450 1A2, against Cytochrome P450 2C19 and against Cytochrome P450 2C8 was more than 10 µM each time.
Turning to `CCCCNc1nc(N)nc2cccc(OCc3ccc(CO)cc3OC)c12`, in data set [1], the MEC worked out at 0.018 µM. Besides, the metabolised at 0.25 h, 1 µM in data set [2] stood at 98%; in data set [3] it was 43%. In addition, the IC50 against Cytochrome P450 1A2, against Cytochrome P450 2C19 and against Cytochrome P450 2C8 was more than 10 µM throughout.
As to `CCCCNc1nc(N)nc2cccc(OCc3cccnc3)c12`, in data set [1], the MEC was found to be 0.011 µM. The metabolised at 0.25 h, 1 µM in data set [2] came out at 99%; in data set [3] it was 44%. The IC50 was 0.9 µM at Cytochrome P450 1A2, more than 10 µM at Cytochrome P450 2C19 and more than 10 µM against Cytochrome P450 2C8.
Take `CCCCNc1nc(N)nc2cccc(OCc3ccccc3)c12`: the MEC in data set [1] was 0.04 µM. For the same molecule, the metabolised at 0.25 h, 1 µM turned out to be 97% in data set [2] and 11% in data set [3]. In addition, the IC50 at Cytochrome P450 1A2 is 0.3 µM; against Cytochrome P450 2C19, more than 10 µM; against Cytochrome P450 2C8, more than 10 µM.
In the case of `CCCCNc1nc(N)nc2cccc(C(=O)NC(C)C)c12`, in data set [1], the MEC is 0.56 µM. Besides, the results for the metabolised at 0.25 h, 1 µM in data set [2] and in data set [3] were 45% and 14%, respectively. Besides, the concentration for half-maximal inhibition (IC50) on Cytochrome P450 1A2, on Cytochrome P450 2C19 and on Cytochrome P450 2C8 was more than 10 µM in each case.
Turning to `CCCCNc1nc(N)nc2cccc(C(=O)N[C@H](C)c3ccccc3)c12`, in data set [1], the MEC is more than 25 µM. Further, the metabolised at 0.25 h, 1 µM in data set [2] is 75%; in data set [3], 32%. For the same molecule, the IC50 on Cytochrome P450 1A2, against Cytochrome P450 2C19 and on Cytochrome P450 2C8 was more than 10 µM throughout.
On to `CCCCNc1nc(N)nc2cccc(OCc3ccccn3)c12`, for which, in data set [1], the MEC was 0.043 µM. Further, the values for the metabolised at 0.25 h, 1 µM in data set [2] and in data set [3] were 99% and 60%, respectively. In addition, the IC50 against Cytochrome P450 1A2 was 1.3 µM; against Cytochrome P450 2C19 it was more than 10 µM; against Cytochrome P450 2C8 it was more than 10 µM.
For the molecule `CCCCNc1nc(N)nc2cccc(OCc3nccc(OC)c3OC)c12`, the MEC in data set [1] came to 0.034 µM. Moreover, the metabolised at 0.25 h, 1 µM in data set [2] was 98%; in data set [3] it was 37%. For the same molecule, the IC50 at Cytochrome P450 1A2 is 4.1 µM; on Cytochrome P450 2C19, more than 10 µM; at Cytochrome P450 2C8 it was more than 10 µM.
In the case of `CCCCNc1nc(N)nc2cccc(OCc3ccccc3OC)c12`, the MEC in data set [1] is 0.33 µM. Besides, the results for the metabolised at 0.25 h, 1 µM in data set [2] and in data set [3] were 98% and 48%, respectively. For the same molecule, the IC50 on Cytochrome P450 1A2 was 2.9 µM; on Cytochrome P450 2C19 it was more than 10 µM; against Cytochrome P450 2C8 it was more than 10 µM.

As usually defined, the IC50 is the concentration needed to halve the response being measured.
